CHRM5 agonist: human M5 muscarinic receptor agonists, primary screen, CHO-K1 cells, Fluo-8 calcium fluorescence; AID 624037, 2012; activation, % at 3 µM; CHO-K1 hM5 cells; 0% DMSO wells, 100% maximal acetylcholine response; actives 0.19% (n = 360,000); Muscarinic acetylcholine receptor M5 (Homo sapiens), P08912;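 active means activation above the run's mean over test compounds plus 3 SD, cut at about 23% in these data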;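 further: signal is peak over basal fluorescence ratio across the kinetic read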
Target sequence (P08912 whole entry, looked up): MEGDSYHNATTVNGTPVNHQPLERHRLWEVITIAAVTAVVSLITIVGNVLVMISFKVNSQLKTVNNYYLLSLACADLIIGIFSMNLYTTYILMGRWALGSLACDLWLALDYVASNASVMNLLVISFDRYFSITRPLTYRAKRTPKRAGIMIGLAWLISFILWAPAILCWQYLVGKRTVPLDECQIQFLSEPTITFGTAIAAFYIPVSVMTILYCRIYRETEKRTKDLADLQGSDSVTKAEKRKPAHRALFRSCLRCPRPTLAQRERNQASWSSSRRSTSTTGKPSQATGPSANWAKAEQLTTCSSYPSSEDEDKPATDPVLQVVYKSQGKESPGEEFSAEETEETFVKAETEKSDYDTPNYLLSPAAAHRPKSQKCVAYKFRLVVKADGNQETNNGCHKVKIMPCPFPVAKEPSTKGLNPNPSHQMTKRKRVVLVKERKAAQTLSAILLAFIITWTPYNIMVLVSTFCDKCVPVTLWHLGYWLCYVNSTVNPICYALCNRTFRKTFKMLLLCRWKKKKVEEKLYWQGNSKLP
CHRM4 PAM: human M4 muscarinic receptor positive allosteric modulators, primary screen, CHO-K1 cells, Fluo-8 calcium fluorescence | Muscarinic acetylcholine receptor M4 (Homo sapiens), P08173 | CHO-K1 hM4/Gqi5, ACh EC20; 0% = ACh EC20, 100% = maximal ACh | activation, % at 3 µM | actives 0.4% (n = 360,000);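 active means activation above its plate's cutoff, the mean activation of sample wells plus 3 SD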
M5 antag: human M5 muscarinic receptor antagonists, primary screen, CHO cells, Fluo-8 calcium fluorescence; actives 0.59% (n = 360,000); inhibition, % at 3 µM; CHO-hM5 cells, ACh EC80;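 active means inhibition above a per-plate cutoff, the mean of that plate's test compounds plus 3 SD, cut at about 27% in these data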
CHRM4 antagonist: human M4 muscarinic receptor antagonists, primary screen, CHO cells, Fluo-8 calcium fluorescence; Muscarinic acetylcholine receptor M4 (Homo sapiens), P08173; CHO-hM4 cells, ACh EC80; inhibition, % at 3 µM; actives 0.73% (n = 360,000);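 active means inhibition above its plate's cutoff, the mean inhibition of sample wells plus 3 SD, cut at about 27% in these data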
CHRM4 agonist: human M4 muscarinic receptor agonists, primary screen, CHO-K1 cells, Fluo-8 calcium fluorescence | Muscarinic acetylcholine receptor M4 (Homo sapiens), P08173 | CHO-K1 hM4/Gqi5; vehicle 0%, full acetylcholine response 100% | activation, % at 3 µM | actives 0.14% (n = 360,000) | AID 624127, 2012;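 active means activation above the run mean over all test wells plus 3 SD, cut at about 32% in these data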;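 further: peak over basal fluorescence ratio per well then scaled between controls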
M5 PAM: human M5 muscarinic receptor positive allosteric modulators, primary screen, CHO-K1 cells, Fluo-8 calcium fluorescence; Muscarinic acetylcholine receptor M5 (Homo sapiens), P08912; CHO-K1 hM5, ACh EC20 PAM; 0% = ACh EC20, 100% = ACh EC100; activation, % at 3 µM; actives 0.3% (n = 360,000);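 active means activation above the run cutoff, the mean activation of all test compounds plus 3 SD, cut at about 18% in these data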
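Assay system: CHO-K1 hM5 cells / Incubation: Fluo-8 loading 80 min at 37 °C plus 30 min room temperature / Technique: Fluo-8 calcium dye fluorescence, kinetic read / Repeats: single replicate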
Of the large screens only hits and unclear results are named; the others gave an inactive call. Compounds with a hit are over-represented: about 1.9% of the library has one in this group of screens.

CC(C)(C)NC(=O)C(c1cccs1)N(C(=O)c1csnn1)c1cccc(F)c1 (stereo not drawn)	none
CCNc1sc(C(=O)c2cccs2)c(N)c1-c1nc2ccccc2s1	CHRM4 antagonist 38
CCSc1ccccc1C(=O)N1CCC2(CC1)CC(=O)c1ccccc1O2	none
Cc1cc(O)c(-c2cc(O)c(C)cc2O)cc1O	CHRM4 antagonist 28
COc1ccc(S(=O)(=O)Nc2ccccc2C(=O)Nc2nc(-c3ccc(F)cc3)cs2)cc1OC	M5 antag 43, CHRM4 antagonist 33
O=c1[nH]cc(C(F)(F)F)cc1NS(=O)(=O)c1ccccc1[N+](=O)[O-]	none
COc1ccc(C(=O)/C=C/c2ccc3c(c2)OCCO3)cc1	none
c1cc2c(cc1C1=NNC(=NC3CC3)SC1)OCCO2	M5 antag 100
O=C(O)CSc1cc(C(=O)c2ccccc2O)cn2c(=O)c3c4c(sc3nc12)CCCC4	CHRM4 PAM 32.7
O=C(N1CCOCC1)N1[C@H](COCc2ccccc2)C=CS1(=O)=O	none
O=C(C(=O)N1CCN(c2ccccc2)CC1)c1cccc(Br)c1	CHRM4 antagonist 30
Cc1ccsc1C(=O)NCC(C)(C)N1CCOCC1	M5 PAM 22
CN1CCN(c2ncnc3c2ncn3[C@H]2CN(Cc3ccc(F)cc3)C[C@@H](CO)O2)CC1	none
CCN1/C(=C/c2ccc3ccccc3[n+]2CC)C=Cc2ccccc21	M5 antag 29, CHRM4 antagonist 45
Cc1ccc(S(=O)(=O)N(C)C)cc1NC(=O)COC(=O)C1CC1	none
O=S(=O)([O-])CCC[N+]1(CC#Cc2ccccc2)CCCCC1	none
Cc1ccc(S(=O)(=O)NC(=O)NN2CC3CCCC3C2)cc1 (stereo not drawn)	none
COCCNS(=O)(=O)c1ccc(-c2ccc(Cl)cc2)cc1	M5 PAM 21
CCN(CC)CC#CCC(O)(c1ccccc1)C1CCCCC1 (stereo not drawn)	M5 antag 72, CHRM4 antagonist 76
Cc1ccc(S(=O)(=O)N2CCN(C(=O)Cn3nc(C)c([N+](=O)[O-])c3C)CC2)c(C)c1	none
O=C(/C=C/c1ccc2c(c1)OCCO2)c1ccccc1	M5 PAM 24
O=C(CCN1C(=O)S/C(=C\c2ccc(F)cc2)C1=O)Nc1ccc(C(=O)O)c(O)c1	CHRM4 PAM 17
Cc1cc(C)nc(/N=C(\N)Nc2ccc(-c3ccccc3)cc2)n1	CHRM5 agonist 28, CHRM4 antagonist 29, CHRM4 agonist 68
CC(C)C(=O)Nc1cccc(C(=O)N2CCCCC2C)c1 (stereo not drawn)	M5 PAM 21
Cc1ccc(C(=O)NNC(=S)NC(=O)c2ccc(Cl)cc2)cc1	CHRM5 agonist 98, CHRM4 antagonist 33, CHRM4 agonist 131
COc1ccc(-c2c(-c3ccc(O)cc3O)n[nH]c2C(F)(F)F)cc1	none
O=C(NCCc1ccc(Cl)cc1)C1CCCN(c2ncnc3c2nc2n3CCCCC2)C1 (stereo not drawn)	none
O=C(OCCN1CCCCC1)C1(c2ccccc2)CCCC1	M5 antag 99, CHRM4 antagonist 91
Cc1ccc(N2C(=O)Nc3ccc(Br)cc3C2(O)C(=O)NCCN(C)C)cc1C (stereo not drawn)	none
CC(=O)Nc1cccc(C(=O)OCc2csc(CC(=O)Nc3ccccc3C)n2)c1	none
CCN(CC)C(=O)c1csc([C@@H]2O[C@H](CO)[C@H](O)[C@H](O)[C@H]2O)n1	none
CC(=NNC(=S)N1CCN(c2ccccn2)CC1)c1ccccn1	none
O=C(COC(=O)C1COc2ccccc2O1)Nc1ccccc1OC(F)F (stereo not drawn)	none
CCOC(=O)CSc1ncnc2c1sc1nc(N3CCOCC3)c3c(c12)CCCC3	CHRM4 PAM 28
Cc1cc(OCC(=O)NCCc2ccc(Cl)cc2)c2c(C)cc(=O)oc2c1	M5 PAM 19
CCOC(=O)[C@@H]1[C@H]2COc3ccccc3[C@H]2N2C(=O)N(c3ccc(C(F)(F)F)cc3)C(=O)[C@]12C	none
CN1CCN(c2ncnc3scc(-c4ccccc4Cl)c23)CC1	M5 antag 30
O=C(O)CCSc1ccccn1	none
COc1ccc(C)cc1NS(=O)(=O)c1ccc(NS(=O)(=O)c2ccc(NC(C)=O)cc2)cc1	CHRM4 PAM 22
Cc1cccc(C)c1-n1nnnc1C(c1cccs1)N1CCN(C/C=C/c2ccccc2)CC1 (stereo not drawn)	M5 antag 28.8
CNc1ccc(C=C2C=Cc3ccccc32)cc1	none
COc1ccc(NS(=O)(=O)c2ccc3oc(SC(C)C(N)=O)nc3c2)cc1 (stereo not drawn)	none
COc1cccc(CN(C)C(=O)c2cccc(S(=O)(=O)NCc3ccccc3)c2)c1OC	none
CN1C(=O)CCC2(c3ccccc3)CC=C(O)C=C12 (stereo not drawn)	none
COC(=O)c1sc(NC(C)=O)c(C(=O)OC)c1C	CHRM4 PAM 21
CC1OC(CC(=O)O)CC2=C1C(=O)c1c(O)cccc1C2=O (stereo not drawn)	M5 antag 49, CHRM4 antagonist 36
C=C(C)C(=O)Nc1ccc2nn(-c3ccccc3O)nc2c1	none
CCOc1ccccc1C(=O)NCC(=O)NNC(=O)c1csc(N2CCOCC2)n1	none
CN(C)CC(=O)N1c2ccccc2Sc2ccc(Cl)cc21	M5 antag 95, CHRM4 antagonist 68
O=C(COc1ccc(Cl)cc1Cl)NCc1ccncc1	CHRM4 antagonist 30
CC(OC(=O)Cc1ccc(Cl)cc1)C(=O)NC1CCCCC1C (stereo not drawn)	none
CCNC(=O)CC1C(=O)N(c2ccccc2)C(=O)N1CCC(C)C (stereo not drawn)	CHRM4 PAM 25
O=C(Nc1cccc(Cl)c1)Nc1cc(S(=O)(=O)N2CCCCC2)ccc1Cl	M5 antag 29.5
O=C(Cc1cccs1)Nc1cccc(-c2nc3cc4ccccc4cc3[nH]2)c1	M5 antag 27
CC1(C)N=C(N)NC(=NCCCOc2ccc([N+](=O)[O-])cc2)N1	none
COc1cccc(NC(=O)NNC(=O)C(C)Oc2ccc3ccccc3c2)c1 (stereo not drawn)	none
